The test system of series [1] is Plasmodium falciparum. As to the kind of experiment: Antimalarial activity against drug-sensitive Plasmodium falciparum 3D7 infected in human erythrocytes after 96 hrs by SYBR Green I-based fluorescence assay. Type of series: functional, organism-based. To be noted: 3D7, 96 h. In outline:
(§1)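 Ring-stage cultures synchronized with 10% D-sorbitol, grown in O+ human erythrocytes in RPMI-1640 with HEPES, hypoxanthine, glucose, gentamycin and Albumax II under 5% CO2/5% O2/90% N2 at 37°C. Compounds in DMSO (<0.013%), serially diluted, added at 1% parasitemia, 2% hematocrit. Static 96 h incubation, then SYBR Green I lysis buffer for 1 h in dark. Fluorescence at ex 485/em 538 nm.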

The test system of series [2] is Plasmodium falciparum. The series can be described thus: Antimalarial activity against Plasmodium falciparum assessed as increase in 1N ring or trophozoite stage parasites at 2 times IC50 after 72 hrs by FITC-SYBR Green I-based flow cytometry. Type of series: functional, organism-based. For orientation: A flow cytometer gives signals particle by particle.
The test system of series [3] is Plasmodium falciparum. As to the kind of experiment: Antimalarial activity against Plasmodium falciparum assessed as reduction in 2N schizont stage parasites at 2 times IC50 after 72 hrs by FITC-SYBR Green I-based flow cytometry. Type of series: functional, organism-based.
The test system of series [4] is Plasmodium falciparum. As to the kind of experiment: Antimalarial activity against Plasmodium falciparum assessed as inhibition of DNA replication at 2 times IC50 after 72 hrs by FITC-SYBR Green I-based flow cytometry. Type of series: functional, organism-based.
For series [5], the system named is Plasmodium falciparum. The series can be described thus: Antimalarial activity against Plasmodium falciparum 3D7 infected in human erythrocytes assessed as decrease in parasitemia at 2 times IC50 after 72 hrs by giemsa staining method. Type of series: functional, organism-based. In outline: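 P. falciparum 3D7 in O+ human erythrocytes, treated at 2xIC50 for 72 h. Parasitemia scored microscopically on Giemsa-stained smears, counting 100 parasites per slide 10x, alongside SYBR Green I DNA quantitation. Parasitemia compared at 0 h and 72 h. Three independent experiments in triplicate, mean ± S.E.; Student t-test, P<0.05.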

In series [6] the test system is Plasmodium falciparum. As to the kind of experiment: Antimalarial activity against Plasmodium falciparum 3D7 infected in human erythrocytes assessed as decrease in parasitemia at 2 times IC50 up to 72 hrs by SYBR Green I-based fluorescence assay in the presence of putrescine. Type of series: functional, organism-based. The procedure, abridged: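 Early-ring 3D7 cultures treated at 2xIC50 with 1 mM putrescine added after 24 h or 48 h, then incubated a further 24 or 48 h. Parasitemia followed over 72 h by SYBR Green I lysis fluorescence, as in the MSF assay. At least three biological repeats in duplicate, mean ± S.E.; two-way ANOVA, P<0.05.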

The subject of series [7] is HepG2. The series can be described thus: Cytotoxicity against human HepG2 cells after 48 hrs by lactate dehydrogenase assay. Type of series: cell-based. To be noted: hepg2, 48 h. The procedure, abridged: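 HepG2 cells in DMEM with 10% heat-inactivated FBS, 37°C, 5% CO2. Cells pelleted at 250xg, supernatant LDH activity read colorimetrically as NADH at 450 nm after 30 min at room temperature. Duplicate, at least two biological repeats, mean ± S.E.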

The test system of series [8] is Plasmodium falciparum. As to the kind of experiment: Antimalarial activity against Plasmodium falciparum assessed as inhibition of nuclear division measuring 1N ring or trophozoite stage parasites at 2 times IC50 after 72 hrs by FITC-SYBR Green I-based flow cytometry (reference value: 28 %). Details: scale not given: the % may be the effect or the level left. Type of series: functional.

Series [9] has as its system Plasmodium falciparum. The series can be described thus: Antimalarial activity against Plasmodium falciparum assessed as inhibition of nuclear division measuring >2N schizont stage parasites at 2 times IC50 after 72 hrs by FITC-SYBR Green I-based flow cytometry (reference value: 34 %). Type of series: functional. Details: scale not given: the % may be the effect or the level left.

Series [10] deals with Plasmodium falciparum. The series can be described thus: Antimalarial activity against Plasmodium falciparum assessed as inhibition of nuclear division measuring 2N schizont stage parasites at 2 times IC50 after 72 hrs by FITC-SYBR Green I-based flow cytometry (reference value: 38 %). Type of series: functional. More on the design: scale not given: the % may be the effect or the level left.

Series [11] deals with Plasmodium falciparum. As to the kind of experiment: Antimalarial activity against antifolate-resistant Plasmodium falciparum W2 infected in human erythrocytes after 96 hrs by SYBR Green I-based fluorescence assay. To be noted: W2, 96 h. Type of series: functional, organism-based. The procedure, abridged:
as §1

Series [12] deals with Plasmodium falciparum. The series can be described thus: Antimalarial activity against Plasmodium falciparum assessed as reduction in >2N schizont stage parasites at 2 times IC50 after 72 hrs by FITC-SYBR Green I-based flow cytometry. Type of series: functional, organism-based.

Active and inactive are the calls of the source. The rule behind the calls is not given here.

As to `Cl.Cl.S=C(NCCCNCCCCCCCNCCCNC(=S)NCC(c1ccccc1)c1ccccc1)NCC(c1ccccc1)c1ccccc1`, the IC50 – broadly, the concentration at which inhibition is half-maximal – stood at 405 nM in series [1] and 183 nM in series [11]. Moreover, the outcome in series [2], in [3], in [5], in series [6] and in [12] was Active. Further, in [4], the “DNA replication inhibition (active/inactive)” value is “Active”. Also, the GI50 (commonly the concentration giving 50% growth inhibition) in [7] is 24700 nM. The Activity in series [8] amounted to 78%; in [9], 2%; in [10], 20%.

These data come from ChEMBL document CHEMBL1828516, “Discovery of novel alkylated (bis)urea and (bis)thiourea polyamine analogues with potent antimalarial activities” (J Med Chem, 2011).
